pEC50: −log10 of the molar value. Values belong to the molecule of their own block, whether it stands above or below them. Active and inactive are the calls of the source. The calls are words filed in the database; no cut-off is given here.
Assays:
[1] = target: Free fatty acid receptor 1 (Homo sapiens, UniProt O14842); assay: Agonist activity at human GPR40 expressed in HEK293 cells assessed as increase in calcium mobilization by Fluo-8 dye based fluorescence assay; assay type: functional, cell-based
Sequence of Free fatty acid receptor 1 (Homo sapiens, UniProt O14842) (O14842 whole entry): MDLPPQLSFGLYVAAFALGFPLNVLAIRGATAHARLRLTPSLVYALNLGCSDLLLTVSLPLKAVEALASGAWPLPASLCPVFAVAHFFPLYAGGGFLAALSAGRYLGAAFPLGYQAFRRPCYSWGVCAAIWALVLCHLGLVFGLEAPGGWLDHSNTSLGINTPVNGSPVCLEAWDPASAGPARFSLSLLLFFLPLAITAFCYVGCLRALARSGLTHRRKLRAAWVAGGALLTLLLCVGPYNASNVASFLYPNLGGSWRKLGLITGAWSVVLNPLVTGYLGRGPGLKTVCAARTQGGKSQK

[2] = Half life in human liver microsomes at 0.1 mM in presence of NADPH by LC-MS analysis; assay type: ADME, microsome
[3] = Half life in mouse liver microsomes at 0.1 mM in presence of NADPH by LC-MS analysis; assay type: ADME, microsome
[4] = Apparent permeability across apical to basolateral side in human Caco2 cells by LC-MS analysis; assay type: ADME, cell-based; conditions: caco-2
[5] = Efflux ratio of permeability from […] in human Caco2 cells by LC-MS analysis; assay type: ADME, cell-based; conditions: caco-2
[6] = target: Free fatty acid receptor 1 (Rattus norvegicus, UniProt Q8K3T4); assay: Agonist activity at rat GPR40; assay type: functional
Sequence of Free fatty acid receptor 1 (Rattus norvegicus, UniProt Q8K3T4) (Q8K3T4 whole entry): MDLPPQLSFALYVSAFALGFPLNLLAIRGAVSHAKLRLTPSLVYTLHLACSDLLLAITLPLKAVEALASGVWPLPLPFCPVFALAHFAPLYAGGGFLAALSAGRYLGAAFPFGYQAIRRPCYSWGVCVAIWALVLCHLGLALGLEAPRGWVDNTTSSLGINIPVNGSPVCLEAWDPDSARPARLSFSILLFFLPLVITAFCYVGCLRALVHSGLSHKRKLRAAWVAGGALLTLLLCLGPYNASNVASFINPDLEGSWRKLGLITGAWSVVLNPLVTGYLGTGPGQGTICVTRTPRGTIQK

[7] = target: Free fatty acid receptor 1 (Mus musculus, UniProt Q76JU9); assay: Agonist activity at mouse GPR40; assay type: functional
Sequence of Free fatty acid receptor 1 (Mus musculus, UniProt Q76JU9) (Q76JU9 whole entry): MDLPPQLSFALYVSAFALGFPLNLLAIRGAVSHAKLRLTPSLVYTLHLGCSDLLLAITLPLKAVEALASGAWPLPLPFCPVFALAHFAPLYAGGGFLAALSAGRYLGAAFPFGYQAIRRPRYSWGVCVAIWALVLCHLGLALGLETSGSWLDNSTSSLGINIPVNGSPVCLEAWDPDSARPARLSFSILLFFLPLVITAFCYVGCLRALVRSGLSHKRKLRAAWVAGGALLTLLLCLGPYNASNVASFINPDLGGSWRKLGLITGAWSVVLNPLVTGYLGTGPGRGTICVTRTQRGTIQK

[8] = AUC (0 to 8 hrs) in ICR mouse at 30 mg/kg, po by LC-MS analysis; assay type: ADME, organism-based; parameters: dose 30 mg/kg, time < 8 hr, route oral; conditions: in vivo
In short: (§1)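 Male ICR mice, single oral dose of 30mg/kg, n = 3 per compound; vehicle 0.1% Tween-80 in 1% hydropropylcellulose sodium. Plasma sampled over time to derive pharmacokinetic parameters.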

[9] = Half life in ICR mouse at 30 mg/kg, po by LC-MS analysis; assay type: ADME, organism-based; conditions: in vivo; in short: as §1
[10] = Tmax in ICR mouse at 30 mg/kg, po by LC-MS analysis; assay type: ADME, organism-based; conditions: in vivo; in short: as §1
[11] = Cmax in ICR mouse at 30 mg/kg, po by LC-MS analysis; assay type: ADME, organism-based; parameters: dose 30 mg/kg, route oral; conditions: in vivo; in short: as §1
[12] = Ratio of drug uptake in ICR mouse brain to plasma at 30 mg/kg, po measured at 0.75 hrs by LC-MS analysis; assay type: ADME, organism-based; conditions: read-out: BPR
In short: (§2)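 Male ICR mice (n = 3) were dosed orally at 30 mg/kg and sacrificed at a set time point. The time point depended on the compound: 0.75 h for some and 1 h for others. Total drug in brain and liver was expressed as a ratio to total plasma drug (brain-to-plasma and liver-to-plasma distribution ratios).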

[13] = Ratio of drug uptake in ICR mouse liver to plasma at 30 mg/kg, po measured at 0.75 hrs by LC-MS analysis; assay type: ADME, organism-based; in short: as §2
[14] = Ratio of drug uptake in ICR mouse brain to plasma at 30 mg/kg, po measured at 1 hr by LC-MS analysis; assay type: ADME, organism-based; conditions: read-out: BPR
In short: (§3)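 Male ICR mice received 30mg/kg orally, n = 3. Mice were sacrificed at 0.75 h or 1 h depending on compound. Total drug in brain or liver was divided by plasma drug to give the distribution ratio.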

[15] = Ratio of drug uptake in ICR mouse liver to plasma at 30 mg/kg, po measured at 1 hr by LC-MS analysis; assay type: ADME, organism-based; in short: as §3
[16] = Ratio of drug uptake in rat brain to plasma; assay type: ADME; conditions: read-out: BPR
[17] = system: Mus musculus; assay: Antidiabetic activity in ICR mouse assessed as reduction in blood glucose AUC (0 to 120 mins) at 100 mg/kg, po dosed 30 minutes prior to glucose challenge by OGTT; assay type: functional, organism-based
In short: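 ICR mice (n=8) received compound orally before an oral glucose load of 2.5 g/kg. […] Comparison was against vehicle control by Student's t-test.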

pEC50 [1]: 6.54
SMILES: CC#CC(CC(=O)O)c1ccc(OCc2ccc(C(=O)N3CCN(c4ccc(OC)cc4)CC3)s2)cc1 (stereo not drawn)

pEC50 [1]: < 5.30
SMILES: CC#C[C@H](CC(=O)O)c1ccc(OCc2ccc(C(=O)N3CCN(c4ccc(F)cc4)CC3)s2)cc1

pEC50 [1]: < 5.78
SMILES: O=C(O)CC1COc2cc(OCc3ccc(C(=O)N4CCN(c5ccc(F)cc5)CC4)s3)ccc21 (stereo not drawn)

pEC50 [1]: 7.30
SMILES: CC#CC(CC(=O)O)c1ccc(OCc2ccc(C(=O)N3CCc4ccccc4C3)o2)cc1 (stereo not drawn)

pEC50 [1]: 7.10
SMILES: CC#CC(CC(=O)O)c1ccc(OCc2ccc(C(=O)N3CCCc4ccccc43)s2)cc1 (stereo not drawn)

pEC50 [1]: < 5.30
SMILES: CC#CC(CC(=O)O)c1ccc(OCc2ccc(C(=O)N3CCN(C)CC3)s2)cc1 (stereo not drawn)

pEC50 [1]: 6.69
SMILES: CC#CC(CC(=O)O)c1ccc(OCc2cnc(C(=O)N3CCN(c4ccc(F)cc4)CC3)s2)cc1 (stereo not drawn)

pEC50 [1]: 6.96
SMILES: CC#CC(CC(=O)O)c1ccc(OCc2ccc(C(=O)NC3CCCc4ccccc43)s2)cc1 (stereo not drawn)

pEC50 [1]: 7.24
SMILES: CC#CC(CC(=O)O)c1ccc(OCc2ccc(C(=O)N3CCc4ccccc4C3)s2)cc1 (stereo not drawn)

pEC50 [1]: 7.14
half-life at 100 µM [2]: 105 min
half-life at 100 µM [3]: 55 min
SMILES: CC#CC(CC(=O)O)c1ccc(OCc2ccc(C(=O)N3CCN(c4ccccc4)CC3)s2)cc1 (stereo not drawn)

pEC50 [1]: 5.94
SMILES: CC#CC(CC(=O)O)c1ccc(OCc2ccc(C(=O)N3CCN(c4cccnc4)CC3)s2)cc1 (stereo not drawn)

pEC50 [1]: 7.38
SMILES: CC#CC(CC(=O)O)c1ccc(OCc2ccc(C(=O)NC3CCCc4ccccc43)cc2)cc1 (stereo not drawn)

pEC50 [1]: 6.94
SMILES: CC#CC(CC(=O)O)c1ccc(OCc2ccc(C(=O)N3CCN(c4ccc(F)cc4)CC3)cc2)cc1 (stereo not drawn)

pEC50 [1]: 6.95
SMILES: CC#CC(CC(=O)O)c1ccc(OCc2ccc(C(=O)N3CCN(c4ccccc4F)CC3)s2)cc1 (stereo not drawn)

pEC50 [1]: 7.70
half-life at 100 µM [2]: 387 min
half-life at 100 µM [3]: 74 min
Papp A→B [4]: 18.8 ×10⁻⁶ cm/s
Ratio [5]: 0.9
pEC50 [6]: 7.85
pEC50 [7]: 7.64
AUC(0-t) at 8 h [8]: 80000 ng·h/mL
half-life [9]: 318 min
Tmax [10]: 72 min
Cmax [11]: 15400 ng/mL
Kp at 1 h [14]: 0.011
Kp at 1 h [15]: 0.3
SMILES: CC#C[C@@H](CC(=O)O)c1ccc(OCc2ccc(C(=O)N[C@@H]3CCCc4ccccc43)cc2)cc1
Activity [17]: Active

pEC50 [1]: 6.81
SMILES: CC#CC(CC(=O)O)c1ccc(OCc2ccc(C(=O)N3CCN(Cc4ccccc4)CC3)s2)cc1 (stereo not drawn)

pEC50 [1]: 7.27
SMILES: CC#CC(CC(=O)O)c1ccc(OCc2ccc(C(=O)N3CCN(c4ccc(F)cc4)CC3)s2)cc1 (stereo not drawn)

The next lines start with the molecule.

SMILES: CC#CC(CC(=O)O)c1ccc(OCc2ccc(C(=O)N3CCN(c4ccc(C)cc4)CC3)s2)cc1 (stereo not drawn)
pEC50 [1]: 6.68

SMILES: CC#CC(CC(=O)O)c1ccc(OCc2ccc(C(=O)N3CCC4(C=Cc5ccccc54)CC3)s2)cc1 (stereo not drawn)
pEC50 [1]: 6.76
half-life at 100 µM [2]: 25 min
half-life at 100 µM [3]: 7 min
Papp A→B [4]: 19.3 ×10⁻⁶ cm/s
Ratio [5]: 0.3

SMILES: CC#CC(CC(=O)O)c1ccc(OCc2ccc(C(=O)NC3CCCc4ccccc43)o2)cc1 (stereo not drawn)
pEC50 [1]: 6.88

SMILES: CC#CC(CC(=O)O)c1ccc(OCc2ccc(C(=O)N3CCN(c4cccc([N+](=O)[O-])c4)CC3)s2)cc1 (stereo not drawn)
pEC50 [1]: 6.73

SMILES: O=C(O)CCc1ccc(OCc2ccc(C(=O)N3CCN(c4ccc(F)cc4)CC3)s2)cc1
pEC50 [1]: 6.21

SMILES: CC#CC(CC(=O)O)c1ccc(OCc2ccc(C(=O)N3CCN(c4ccncc4)CC3)s2)cc1 (stereo not drawn)
pEC50 [1]: < 5.30

SMILES: CC#C[C@@H](CC(=O)O)c1ccc(OCc2ccc(C(=O)N[C@H]3CCCc4ccccc43)cc2)cc1
pEC50 [1]: 7.41
half-life at 100 µM [2]: 214 min
half-life at 100 µM [3]: 27 min
Papp A→B [4]: 15.2 ×10⁻⁶ cm/s
Ratio [5]: 1.2
pEC50 [6]: 7.55
pEC50 [7]: 7.38
AUC(0-t) at 8 h [8]: 3760 ng·h/mL
half-life [9]: 180 min
Tmax [10]: 15 min
Cmax [11]: 3770 ng/mL
Kp at 0.75 h [12]: 0.006
Kp at 0.75 h [13]: 0.9

SMILES: CC#CC(CC(=O)O)c1ccc(OCc2ccc(C(=O)N3CCN(c4ccc(C(C)(C)C)cc4)CC3)s2)cc1 (stereo not drawn)
pEC50 [1]: 6.38

SMILES: CC#C[C@@H](CC(=O)O)c1ccc(OCc2ccc(C(=O)N3CCN(c4ccc(F)cc4)CC3)s2)cc1
pEC50 [1]: 7.33
half-life at 100 µM [2]: 64 min
half-life at 100 µM [3]: 120 min
Papp A→B [4]: 20.6 ×10⁻⁶ cm/s
Ratio [5]: 0.8
pEC50 [6]: 7.60
pEC50 [7]: 7.51
AUC(0-t) at 8 h [8]: 28400 ng·h/mL
half-life [9]: 228 min
Tmax [10]: 48 min
Cmax [11]: 13300 ng/mL
Kp at 1 h [14]: 0.018
Kp at 1 h [15]: 15.1

SMILES: CC#CC(CC(=O)O)c1ccc(OCc2ccc(C(=O)N3CCN(c4ccccc4[N+](=O)[O-])CC3)s2)cc1 (stereo not drawn)
pEC50 [1]: 7.03

SMILES: CC#CC(CC(=O)O)c1ccc(OCc2ccc(C(=O)N3CCN(c4cccc(F)c4)CC3)s2)cc1 (stereo not drawn)
pEC50 [1]: 7.01

SMILES: O=C(O)CC(c1ccc(OCc2ccc(C(=O)N3CCN(c4ccc(F)cc4)CC3)s2)cc1)C1CC1 (stereo not drawn)
pEC50 [1]: < 5.78

SMILES: CC#CC(CC(=O)O)c1ccc(OCc2ccc(C(=O)N3CCN(C4CCCCC4)CC3)s2)cc1 (stereo not drawn)
pEC50 [1]: 6.09

SMILES: CC#CC(CC(=O)O)c1ccc(OCc2ccc(C(=O)N3CCc4ccccc4C3)cc2)cc1 (stereo not drawn)
pEC50 [1]: 6.97

SMILES: CC#CC(CC(=O)O)c1ccc(OCc2ccc(C(=O)N3CCN(c4ccc(Cl)cc4)CC3)s2)cc1 (stereo not drawn)
pEC50 [1]: 6.88

SMILES: CC#CC(CC(=O)O)c1ccc(OCc2ccc(C(=O)N3CCN(c4ccccn4)CC3)s2)cc1 (stereo not drawn)
pEC50 [1]: 6.86

SMILES: Cc1nc(-c2ccc(C(F)(F)F)cc2)sc1COc1ccc([C@H](CC(=O)O)c2ccon2)cc1
Kp [16]: 0.02

SMILES: CC#CC(CC(=O)O)c1ccc(OCc2ccc(C(=O)N3CCC4(C=Cc5ccccc54)CC3)cc2)cc1 (stereo not drawn)
pEC50 [1]: 6.75
half-life at 100 µM [2]: 9 min
half-life at 100 µM [3]: 6 min
Papp A→B [4]: 10.9 ×10⁻⁶ cm/s
Ratio [5]: 0.3

SMILES: CC#CC(CC(=O)O)c1ccc(OCc2cnc(C(=O)NC3CCCc4ccccc43)s2)cc1 (stereo not drawn)
pEC50 [1]: 6.84

SMILES: CC#CC(CC(=O)O)c1ccc(OCc2cnc(C(=O)N3CCc4ccccc4C3)s2)cc1 (stereo not drawn)
pEC50 [1]: 6.27

SMILES: CC#CC(CC(=O)O)c1ccc(OCc2ccc(C(=O)N3CCN(c4ccc([N+](=O)[O-])cc4)CC3)s2)cc1 (stereo not drawn)
pEC50 [1]: 6.64

SMILES: CC#C[C@@H](CC(=O)O)c1ccc(OCc2ccc(CN3CCC4(C=Cc5ccccc54)CC3)cc2)cc1 [LY2881835]
pEC50 [1]: 6.87
half-life at 100 µM [2]: 18 min
half-life at 100 µM [3]: 2 min
Papp A→B [4]: 15 ×10⁻⁶ cm/s
Ratio [5]: 0.4
AUC(0-t) at 8 h [8]: 5150 ng·h/mL
half-life [9]: 78 min
Tmax [10]: 42 min
Cmax [11]: 2850 ng/mL
Kp at 0.75 h [12]: 0.14
Kp at 0.75 h [13]: 2.5

SMILES: CC#CC(CC(=O)O)c1ccc(OCc2ccc(C(=O)N3CCN(c4ccc(F)cc4)CC3)o2)cc1 (stereo not drawn)
pEC50 [1]: 6.51

SMILES: Cc1cc(Cl)ccc1-c1cccc(COc2ccc([C@H](CC(=O)O)c3nccn3C)cc2)c1
Kp [16]: 0.04
